Screening results as filed in PubChem BioAssay.
STAT3 inh-1 – IL-6 driven STAT3 reporter inhibitors, primary screen, U3A cells, luciferase, luminescence, MLSCN library; IL-6 STAT3-luciferase reporter; host cell line lacks STAT1; inhibition, % at 5.5 µM; hit rate 0.89% among 190,000;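 active = inhibition above the mean inhibition across all screened compounds plus 3 SD, cut at about 44% in these data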;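 also: 0% = DMSO only wells and 100% = 100 µM nifuroxazide control wells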
STAT1 blocker – STAT1 signaling inhibitors, primary screen, cell-based, HTS, luciferase reporter | NIH 3T3 STAT1-luciferase reporter, IFN-gamma, luminescence | inhibition, % at 5.5 µM | AID 920, 2007 | hit rate 0.35% among 200,000;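 active = inhibition above a set limit, the mean inhibition across all tested compounds plus 3 SD, cut at about 34% in these data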;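 also: 0% = IFN-gamma with DMSO and 100% = IFN-gamma with 300 µM nifuroxazide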
STAT3 activator – IL-6 driven STAT3 reporter potentiators, primary screen, U3A cells, luciferase, luminescence, MLSCN library. hit rate 0.91% among 190,000. IL-6 STAT3-luciferase reporter; 100% = signal with IL-6 EC80 alone. activation (% of control), % at 5.6 µM. AID 871, 2007;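 active = activation above the screen-wide mean of compound activation plus 3 SD, cut at about 130% in these data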;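 also: 0% = background luminescence of wells with medium and substrate only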
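Test system: STAT3-luciferase reporter U3A cells; Detection: reporter luminescence signal; Times: 1 h compound pre-exposure, 6 h IL-6 stimulation, 37 °C; Benchmarks: IL-6-only high control; Also added: IL-6 stimulus at 33 ng/mL final.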
PERK inh – block of dimerizer-induced PERK translation repression, primary screen, PERK inhibitor project, CHO PERK-DD cells, SEAP luminescence, HTS | Eukaryotic translation initiation factor 2-alpha kinase 3 (Homo sapiens), Q9NZJ5 | CHO PERK-DD fusion, SEAP luminescence translation reporter | inhibition, % at 5.6 µM | hit rate 0.17% among 220,000 | AID 1416, 2008;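 active = inhibition above the mean inhibition of all tested compounds plus 3 SD, set separately per screening campaign, cut at about 2.9% in these data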;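 also: PERK kinase domain activated by AP20187 dimerizer at 100 nM; 0% = DMSO with dimerizer and 100% = rapamycin at 8.4 µM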
Platelet DG rel – inhibitors of platelet dense granule secretion, primary screen, cell-based, MLPCN, human platelets; hit rate 0.22% among 300,000; human platelet-rich plasma, SFLLRN dense granule ATP release, luminescence; inhibition, %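 (compounds screened at 7.5 µM in platelet-rich plasma)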;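 active = mean replicate score, as percent of positive control, at or above 50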
STAT3 inh-2 – STAT3 reporter inhibitors, retest of hits, confirmation, U3A cells, luciferase, luminescence; shares compounds with STAT3 inh-1; IL-6 STAT3 luciferase reporter; cell line lacks STAT1; inhibition, % at 5.7 µM; hit rate 45% among 1,200;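 active = inhibition above the hit cutoff computed for the primary STAT3 screen, cut at about 44% in these data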;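 also: 0% = IL-6 plus DMSO and 100% = IL-6 plus nifuroxazide control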
NFkB inh STAT3ct – NF-kB reporter inhibitors in human cells, confirmation, counter-screen for STAT3 inhibitor project, cell-based, HEK293T, luciferase, TNF-alpha stimulus; shares compounds with STAT3 inh-1; TNF-alpha induced; inhibition, % at 5.7 µM; hit rate 36% among 1,200; AID 1308, 2008;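 active = inhibition above the mean of solvent-only control wells plus 3 SD, cutoff set per campaign, cut at about 13% in these data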;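 also: 0% = TNF-alpha with DMSO and 100% = TNF-alpha with MG high control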
STAT1 inh 2 – STAT1 reporter inhibitors, IFN-gamma induced, confirmation, counter-screen for STAT3 inhibitor project, cell-based, NIH 3T3, luciferase luminescence | hit rate 27% among 1,200 | inhibition, % at 5.7 µM | AID 1317, 2008 | NIH 3T3 STAT1-luciferase reporter | shares compounds with STAT3 inh-1;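 active = inhibition above the mean plus 3 SD of solvent-only control wells, limit set per screening run, cut at about 16% in these data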;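 also: 0% = DMSO with IFN-gamma and 100% = nifuroxazide control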
Active calls of the source: *; . = not tested or not shown; ! = a repeat was not active. This is a sample that favours compounds with a hit; in the whole collection about 1.4% have one here.

SMILES	STAT3 inh-1	STAT1 blocker	STAT3 activator	PERK inh	Platelet DG rel	STAT3 inh-2	NFkB inh STAT3ct	STAT1 inh 2
S=C(Nc1ccccc1)N1CCn2c1nc1ccccc12	19	-1	87	0	-4	.	.	.
O=C(Nc1ccc(N2CCCC2)cc1)c1cccc(F)c1	48*	-23	63	2	8	-3	-24	-140
CC1CCN(c2ncnc3ccccc23)CC1	31	5	76	0	2	.	.	.
CC#CC[N+](C)(C)CCCCCCCCCC	.	.	.	0	15	.	.	.
COc1ccc(OCCSc2ncc(CO)n2C)cc1	.	.	.	.	3	.	.	.
CC(=O)c1c(C)[nH]c(C(=O)OCC(=O)Nc2ccc(Cl)cc2[N+](=O)[O-])c1C	57*	27	50	0	-7	73*	28*	28*
Cc1cccc(-n2c(=S)[nH]c3nc4c(cc3c2=O)COC(C)(C)C4)c1	.	.	.	2	7	.	.	.
NC(=O)c1ccsc1NC(=O)COC(=O)Cc1cccc2ccccc12	75*	18	37	0	-2	74*	19*	20*
CCN(CC)c1ccc(Nc2cc3n(c(=O)n2)CCc2cc(OC)c(OC)cc2-3)cc1	.	.	.	.	20	.	.	.
CCOc1ccc(CCNC(=O)C2CC(C)=CCC2C(=O)O)cc1OCC (stereo not drawn)	.	.	.	.	7	.	.	.
O=S1(=O)N=C(N2CCCC2)c2ccccc21	.	.	.	.	8	.	.	.
Cn1c(SCC(=O)Nc2ccccc2)nc2c([nH]c3ccccc32)c1=O	4	11	105	0	11	.	.	.
c1cnc2nc(-c3ccc4c(c3)OCO4)cn2c1	11	-42	95	-1	6	.	.	.
Cc1ccc(NC(=O)Cn2c(=O)c3cccn3c3ccccc32)cc1	.	.	.	.	-5	.	.	.
CCc1ccc(OCc2nc(-c3ccccn3)no2)c(Br)c1	56*	0	57	0	5	19	-8	-108
CN(CC(=O)Nc1ccc(N2CCOCC2)cc1)C(=O)C12CC3CC(CC(C3)C1)C2	.	.	.	.	-6	.	.	.
COc1ccccc1-n1c(-c2ccccc2)c[n+]2c1CCc1ccccc1-2	86*	34*!	34	0	1	74*	8	21*
CCOc1ccccc1CNCc1ccc(C(=O)O)cc1	9	4	100	2	-4	.	.	.
CCOc1ccc(-n2c(-c3ccc(Br)cc3)c[n+]3c2CCCCC3)cc1	60*	29	53	-1	-4	39	-3	23*
CCCOc1ccc(-c2c(C(=O)N/N=C(\C)COc3ccccc3)nnn2-c2nonc2N)cc1	.	.	.	.	-7	.	.	.
Cc1[nH]nc2c1C1(CCN(C(=O)OCc3ccccc3)CC1)C(C#N)=C(N)O2	49*	13	63	0	-3	21	-6	-3
Cc1cc(C(=O)Cn2nnc3ccccc3c2=O)c(C)n1Cc1cccs1	46*	19	66	0	-1	-1	-24	-98
CCc1c(C)nc2ncnn2c1NCCc1ccc(OC)cc1	66*	20	44	-1	-3	65*	28*	26*
CCn1c(SCC(=O)N2CCN(c3ccccc3)CC2)nnc1-c1c[nH]c2ccccc12	51*	12	64	-1	28	27	-2	2
O=C(c1cc(COc2ccc3ncccc3c2)on1)N1CCCC1	.	.	.	.	-7	.	.	.
SMILES	STAT3 inh-1	STAT1 blocker	STAT3 activator	PERK inh	Platelet DG rel	STAT3 inh-2	NFkB inh STAT3ct	STAT1 inh 2
N#Cc1ccncc1S(=O)c1ccc(Cl)cc1 (stereo not drawn)	.	.	.	.	11	.	.	.
Cc1ccn2cc(C(=O)Nc3ccc4c(c3)OCCO4)nc2c1	44*	-54	65	0	-10	5	-21	-83
COc1ccc(C(=O)Nc2ccc3oc(Cc4ccc(Cl)cc4)nc3c2)cc1OC	51*	9	63	-1	-10	45*	8	3
Cc1nc2ccccn2c1C(=O)NC1CCCc2ccccc21 (stereo not drawn)	53*	21	58	-1	10	37	-1	12
Cc1ccc(-c2nc3n(n2)Cc2ccccc2-3)cc1	49*	24	63	1	18	-1	18*	-37
COc1ccccc1Nc1nnc(SCC2CCCCO2)s1 (stereo not drawn)	64*	15	49	0	17	12	-17	-73
CCOc1ccc(-n2c(-c3ccc(OC)cc3)c[n+]3c2CCCCC3)cc1	85*	25	29	0	5	87*	15*	33*
O=C(N/N=C/c1ccc2cccnc2c1)c1ccco1	55*	0	58	2	10	20	-18	-63
NNc1nc2cc3c(cc2s1)OCCO3	.	.	.	.	18	.	.	.
COc1ccc(-c2cn(-c3cccc(C)c3)c(=O)[nH]2)cc1OC	7	1	101	0	-2	.	.	.
CC1CCC2C(=O)N(c3ccc(Cc4ccncc4)cc3)C(=O)C2C1 (stereo not drawn)	74*	32	38	1	-1	70*	23*	21*
c1csc(-c2nnc(-c3ccc(N4CCOCC4)cc3)o2)c1	59*	-16	56	0	2	17	-26	-109
O=C(c1cc(COc2ccc3ncccc3c2)on1)N1CCCCCC1	53*	14	58	0	-2	59*	13*	14
Cc1ccc(NC(=S)NCc2ccc(Cl)cc2)c(OC(F)F)c1	.	.	.	.	-3	.	.	.
Cc1c(CN2CCc3c([nH]c4ccccc34)C2C2CCCCC2)cnn1C (stereo not drawn)	-25	6	126	1	4	.	.	.
O=C(Nc1ccc(CN2CCOCC2)cc1)c1cc2ccccn2n1	76*	18	41	-1	8	27	-2	-50
O=C(c1cccs1)N1CCCc2ccccc21	-4	-3	106	1	-2	.	.	.
O=C(NCCN1CCCCC1)c1cc(COc2c(F)cccc2F)on1	.	.	.	.	-12	.	.	.
CCN1/C(=C/c2ccc3ccccc3[n+]2CC)C=Cc2ccccc21	92*	29	23	-2	18	90*	52*	22*
